Measured values reported in ChEMBL document CHEMBL1122522, “Conformationally restricted retinoids” (1984).
One block for each molecule: values may come before it. Active and inactive are the calls of the source. The rule behind the calls is not given here.

Columns and labels:
[1] = Mortality range in days at dose 30 umol/kg day; 7-10; type: functional, Mus musculus
In short: (§1)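 Adult female Swiss mice (20–25 g) had chow and water ad libitum. The retinoid was homogenized as a suspension in aqueous 8% Cremophor EL plus 10% propylene glycol. It was given ip as 10 weekday injections over 14 days. Controls received vehicle alone. Survivors were weighed on days 1, 5, 10 and 15, and dates of death were recorded. Survival was scored at days 8 and 15.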

Mus musculus [2] = species: Mus musculus; experiment: Percent decrease in average number of papillomas 1.7 at dose*-p<0.001; type: functional
In short: (§2)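 Female Charles River CD-1 mice, 8 weeks old, in random groups of 25–30, were shaved 2 days before initiation with 200 nmol DMBA in acetone on the back. From 2 weeks on, 8.5 nmol TPA was applied twice weekly for 20 weeks. Retinoid in 0.2 mL acetone, or acetone alone for controls, was given 1 h before each TPA dose. Papillomas were counted weekly, and mean papillomas per mouse were compared with controls at 20 weeks.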

Mus musculus [3] = species: Mus musculus; experiment: Tested for relative activity in a 20-week anti-papilloma experiment in female CD-1 mice at dose 17 nmol; e-Animalsdied at 3-7 weeks; type: functional, organism-based; in short: as §2
Cricetinae gen. sp. [4] = experiment: Activity of compound the was expressed as ratio of active hamster tracheal organ cultures(TOC) to the total cultures at 10e-10 M concentration; 15/15; type: functional, Cricetulus griseus, Trachea
In short: (§3)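 Tracheal organ cultures came from vitamin A-deficient hamsters. Each culture was scored for reversal of keratinization and reported as active cultures out of total cultures at each retinoid concentration tested (10⁻⁸ to 10⁻¹² M). The protocol followed earlier published methods.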

Mus musculus [5] = species: Mus musculus; experiment: Tested for relative activity in a 20-week anti-papilloma experiment in female CD-1 mice at dose 1.7 nmol; type: functional; in short: as §2
Cricetinae gen. sp. [6] = experiment: Activity of compound the was expressed as ratio of active hamster tracheal organ cultures(TOC) to the total cultures at 10e-12 M concentration; 6/15; type: functional, Cricetulus griseus, Trachea; in short: as §3
Cricetinae gen. sp. [7] = experiment: Molarity required to effect reversal of keratinization in 50% of cultures.; type: functional, Cricetulus griseus
[8] = Mortality range in days at dose 30 umol/kg day; 7-11; type: functional, Mus musculus; in short: as §1
[9] = biological target: T1, Ornithine decarboxylase (Mus musculus) (UniProt P00860); experiment: TInhibition of the induction of ornithine decarboxylase in mouse epidermis by the tumor promoter 12-O-tetradecanoylphorbol-13-acetate (ODC) at dose 1.7 nmol*-p<0.001
T1 sequence (whole entry): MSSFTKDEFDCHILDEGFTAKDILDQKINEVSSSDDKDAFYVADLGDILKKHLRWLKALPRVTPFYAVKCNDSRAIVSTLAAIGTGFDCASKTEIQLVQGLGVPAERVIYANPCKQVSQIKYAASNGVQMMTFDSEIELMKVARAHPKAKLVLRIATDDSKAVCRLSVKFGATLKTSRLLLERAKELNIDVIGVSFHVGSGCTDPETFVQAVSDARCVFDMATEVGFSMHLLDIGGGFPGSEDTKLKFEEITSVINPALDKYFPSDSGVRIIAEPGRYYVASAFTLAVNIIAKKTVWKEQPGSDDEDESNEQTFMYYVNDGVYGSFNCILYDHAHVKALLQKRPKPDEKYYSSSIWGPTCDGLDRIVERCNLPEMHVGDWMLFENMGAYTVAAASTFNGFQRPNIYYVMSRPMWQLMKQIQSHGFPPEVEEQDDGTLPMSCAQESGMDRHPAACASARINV

Mus musculus [10] = species: Mus musculus; experiment: Percent decrease in average number of papillomas 0.17 at dose*-p<0.001; type: functional; in short: as §2
Cricetinae gen. sp. [11] = experiment: Activity of compound the was expressed as ratio of active hamster tracheal organ cultures(TOC) to the total cultures at 10e-11 M concentration; 15/15; type: functional, Cricetulus griseus, Trachea; in short: as §3
[12] = Percent survivors at dose 3.3 umol/kg day; type: functional, Mus musculus; in short: as §1
Mus musculus [13] = species: Mus musculus; experiment: Tested for relative activity in a 20-week anti-papilloma experiment in female CD-1 mice at dose 0.17 nmol; type: functional; in short: as §2
[14] = Mortality range in days at dose 20 umol/kg day; 6-8; type: functional, Mus musculus; in short: as §1
Mus musculus [15] = species: Mus musculus; experiment: Tested for relative activity in a 20-week anti-papilloma experiment in female CD-1 mice at dose 170 nmol;d- Animals died at 1-2 weeks; type: functional, organism-based; in short: as §2
[16] = Percent survivors at dose 10 umol/kg day; type: functional, Mus musculus; in short: as §1
[17] = Mortality range in days at dose 30 umol/kg day; 10-15; type: functional, Mus musculus; in short: as §1
[18] = biological target: T1, Ornithine decarboxylase (Mus musculus); experiment: Inhibition of the induction of ornithine decarboxylase in mouse epidermis by the tumor promoter 12-O-tetradecanoylphorbol-13-acetate (ODC) at dose 17 nmol*-p<0.001
[19] = Percent survivors at dose 30 umol/kg day; type: functional, Mus musculus; in short: as §1
[20] = Percent survivors at dose 1.0 umol/kg day; type: functional, Mus musculus; in short: as §1
Cricetinae gen. sp. [21] = experiment: Activity of compound the was expressed as ratio of active hamster tracheal organ cultures(TOC) to the total cultures at 10e-9 M concentration; 5/19; type: functional, Cricetulus griseus, Trachea; in short: as §3
Cricetinae gen. sp. [22] = experiment: Activity of compound the was expressed as ratio of active hamster tracheal organ cultures(TOC) to the total cultures at 10e-10 M concentration; 12/14; type: functional, Cricetulus griseus, Trachea; in short: as §3
Cricetinae gen. sp. [23] = experiment: Activity of compound the was expressed as ratio of active hamster tracheal organ cultures(TOC) to the total cultures at 10e-9 M concentration; 7/7; type: functional, Cricetulus griseus, Trachea; in short: as §3
[24] = biological target: T1, Ornithine decarboxylase (Mus musculus); experiment: TInhibition of the induction of ornithine decarboxylase in mouse epidermis by the tumor promoter 12-O-tetradecanoylphorbol-13-acetate (ODC) at dose 1.7 nmol
Mus musculus [25] = species: Mus musculus; experiment: Percent decrease in average number of papillomas 17 at dose; type: functional; in short: as §2
[26] = Percent survivors at dose 300 umol/kg day; type: functional, Mus musculus; in short: as §1
[27] = Percent survivors at dose 100 umol/kg day; type: functional, Mus musculus; in short: as §1
Mus musculus [28] = species: Mus musculus; experiment: Tested for relative activity in a 20-week anti-papilloma experiment in female CD-1 mice at dose 170 nmol; type: functional; in short: as §2
[29] = biological target: T1, Ornithine decarboxylase (Mus musculus); experiment: Inhibition of the induction of ornithine decarboxylase in mouse epidermis by the tumor promoter 12-O-tetradecanoylphorbol-13-acetate (ODC)) at dose 17 nmol
Cricetinae gen. sp. [30] = experiment: Activity of compound the was expressed as ratio of active hamster tracheal organ cultures(TOC) to the total cultures at 10e-8 M concentration; 7/7; type: functional, Cricetulus griseus, Trachea; conditions: at 0.01 µM
[31] = Percent survivors at dose 600 umol/kg day; type: functional, Mus musculus; in short: as §1
[32] = Mortality range in days at dose 600 umol/kg day; 9-10; type: functional, Mus musculus; in short: as §1
Mus musculus [33] = species: Mus musculus; experiment: Tested for relative activity in a 20-week anti-papilloma experiment in female CD-1 mice at dose 17 nmol; type: functional; in short: as §2
Mus musculus [34] = species: Mus musculus; experiment: Percent decrease in average number of papillomas 170 at dose; type: functional; in short: as §2
[35] = Percent survivors at dose 200 umol/kg day; type: functional, Mus musculus; in short: as §1
[36] = Mortality range in days at dose 300 umol/kg day; 14-15; type: functional, Mus musculus; in short: as §1
[37] = biological target: T1, Ornithine decarboxylase (Mus musculus); experiment: Inhibition of the induction of ornithine decarboxylase in mouse epidermis by the tumor promoter 12-O-tetradecanoylphorbol-13-acetate (ODC) at dose 17 nmol * p<0.05
Cricetinae gen. sp. [38] = experiment: Activity of compound the was expressed as ratio of active hamster tracheal organ cultures(TOC) to the total cultures at 10e-10 M concentration; 3/14; type: functional, Cricetulus griseus, Trachea; in short: as §3
Cricetinae gen. sp. [39] = experiment: Activity of compound the was expressed as ratio of active hamster tracheal organ cultures(TOC) to the total cultures at 10e-8 M concentration; 8/8; type: functional, Cricetulus griseus, Trachea; in short: as §3
[40] = biological target: T1, Ornithine decarboxylase (Mus musculus); experiment: Inhibition of the induction of ornithine decarboxylase in mouse epidermis by the tumor promoter 12-O-tetradecanoylphorbol-13-acetate (ODC) at dose 1.7 nmol * p<0.02
Cricetinae gen. sp. [41] = experiment: Activity of compound the was expressed as ratio of active hamster tracheal organ cultures(TOC) to the total cultures at 10e-9 M concentration; 8/14; type: functional, Cricetulus griseus, Trachea; in short: as §3

Compound: C/C(=C\c1ccc(C(=O)O)cc1)c1ccc2c(c1)C(C)(C)CCC2(C)C
Mortality range [1]: 10 days
Decrease (Mus musculus [2]): 92.3%
Activity (Mus musculus [3]): inactive
Activity (Cricetinae gen. sp. [4]): 15%
Activity (Mus musculus [5]): 50%
Activity (Cricetinae gen. sp. [6]): 6%
ED50 (Cricetinae gen. sp. [7]): 1e-12
Mortality range [8]: 11 days
inhibition [9]: 89%
Decrease (Mus musculus [10]): 62.9%
Activity (Cricetinae gen. sp. [11]): 15%
Survivors at day 8 [12]: 97%
Survivors at day 15 [12]: 0%
Activity (Mus musculus [13]): 73%
Mortality range [14]: 8 days
Activity (Mus musculus [15]): inactive
Survivors at day 8 [16]: 87%
Survivors at day 15 [16]: 0%
Mortality range [17]: 15 days
inhibition [18]: 91%
Survivors at day 8 [19]: 50%
Survivors at day 15 [19]: 0%
Survivors at day 8 [20]: 100%
Survivors at day 15 [20]: 30%

Compound: CCOC(=O)/C=C(C)/C=C/C=C(C)/C=C/C1=CC2CCC1C2 (configuration not stated)
ED50 (Cricetinae gen. sp. [7]): >1e-09
Activity (Cricetinae gen. sp. [21]): 26%

Compound: C/C(=C\c1ccc(C(=O)O)cc1)c1ccc2c(c1)C(C)(C)CCS2
Activity (Cricetinae gen. sp. [22]): 12%
Activity (Cricetinae gen. sp. [23]): 100%
inhibition [24]: 68%
Decrease (Mus musculus [25]): 93.4%
Survivors at day 8 [26]: 100%
Survivors at day 15 [26]: 80%
Survivors at day 8 [27]: 100%
Survivors at day 15 [27]: 100%
Activity (Mus musculus [28]): 38%
inhibition [29]: 85%
Activity (Cricetinae gen. sp. [30]): 7%
Survivors at day 8 [31]: 100%
Survivors at day 15 [31]: 0%
ED50 (Cricetinae gen. sp. [7]): 5e-11
Mortality range [32]: 10 days
Activity (Mus musculus [33]): 53%
Decrease (Mus musculus [34]): 93.6%
Survivors at day 8 [35]: 100%
Mortality range [36]: 15 days
Survivors at day 15 [19]: 100%

inhibition [37]: 69%
inhibition [40]: 33%
Compound: C/C(=C\c1ccc(C(=O)O)cc1)c1ccc2c(c1)C1CCC2C1 (configuration not stated)
Activity (Cricetinae gen. sp. [38]): 3%
ED50 (Cricetinae gen. sp. [7]): 6e-10
Activity (Cricetinae gen. sp. [39]): 8%
Activity (Cricetinae gen. sp. [41]): 57%
